Experimental data of several laboratories.
Lines come from different studies, so protocols differ.
CYP3A7: Cytochrome P450 3A7 (CYP3A7, Homo sapiens, UniProt P24462)

SMILES | target or system | assay | test system | conditions | measurement | value
C=C(C)[C@@]12O[C@@]3(/C=C/C=C/C=C/CCC)O[C@@H]1[C@@H]1[C@@H]4O[C@]4(CO)[C@@H](O)[C@]4(O)C(=O)C(C)=C[C@H]4[C@@]1(O3)[C@H](C)[C@H]2OC(=O)c1ccccc1 | MT4 | cell growth or viability, ATP luminescence |  | 96 h | IC50 | > 0.034 µM
CCCC/C=C/C=C/CC(=O)O[C@@]12[C@H](OC(=O)c3ccccc3)[C@@H](C)[C@]3(O)[C@@H]4C=C(C)C(=O)[C@@]4(O)[C@H](O)C(CO)=C[C@H]3[C@@H]1C2(C)C | MT4 | cell growth or viability, ATP luminescence |  |  | CC50 | > 7 µM
O=S(=O)(O)C(F)(F)C(F)(F)C(F)(F)C(F)(F)C(F)(F)C(F)(F)F | CYP3A7 | enzyme activity, inhibitor |  | 10 µM, pH 7.4 | inhibition | 29.1%
CC[C@H](C)[C@H]1C(=O)N2CCC[C@H]2C(=O)O[C@H](C(C)(C)C)C[C@@H](C)C[C@H](O)[C@H](C)C2=N[C@H](CCC(=O)N[C@@H](Cc3ccc(OC)cc3)C(=O)N(C)[C@@H](C)C(=O)N1C)CS2 |  | metabolic stability | female CD-1 mouse, liver microsomes | 1 µM, 0 h, pH 7.4 | compound remaining | 100%
C=C(C)[C@@]12O[C@@]3(/C=C/C=C/C=C/CCC)O[C@@H]1[C@@H]1[C@@H]4O[C@]4(CO)[C@@H](O)[C@]4(O)C(=O)C(C)=C[C@H]4[C@@]1(O3)[C@H](C)[C@H]2OC(=O)/C=C/c1ccc(O)cc1 | MT4 | cell growth or viability, ATP luminescence |  | 96 h | IC50 | > 0.034 µM
C#Cc1ccc2c(c1)C(c1ccccc1F)=N[C@@H](C)c1c(C(=O)OCC(F)(F)F)ncn1-2 |  | metabolic stability | mouse, liver microsomes | 20 min | compound remaining | < 5%
COC(=O)N[C@H](C(=O)NN(CC[C@@]1(Cc2ccccc2)C(=O)N([C@H]2c3ccccc3C[C@H]2O)C[C@@H]1O)Cc1ccc(-c2cccnc2)cc1)C(C)(C)C | MT4 | cell growth or viability, XTT |  | 5 days | CC50 | > 50 µM
CCCCCCCCCC(=O)O[C@@]12[C@H](OC(=O)c3ccccc3)[C@@H](C)[C@]3(O)[C@@H]4C=C(C)C(=O)[C@@]4(O)[C@H](O)C(CO)=C[C@H]3[C@@H]1C2(C)C | MT4 | cell growth or viability, ATP luminescence |  |  | CC50 | > 7 µM
O=S(=O)(O)C(F)(F)C(F)(F)C(F)(F)C(F)(F)C(F)(F)C(F)(F)C(F)(F)C(F)(F)F | CYP3A7 | enzyme activity, inhibitor, mass spectrometry |  |  | IC50 | 16.8 µM
C=C(C)[C@@]12O[C@@]3(/C=C/C=C/C=C/CCC)O[C@@H]1[C@@H]1[C@@H]4O[C@]4(CO)[C@@H](O)[C@]4(O)C(=O)C(C)=C[C@H]4[C@@]1(O3)[C@H](C)[C@H]2OC(=O)/C=C/c1ccccc1 | MT4 | cell growth or viability, ATP luminescence |  | 96 h | IC50 | > 0.034 µM
Cc1ncc2n1-c1ccc(Cl)cc1C(c1ccccc1F)=NC2 |  | metabolic stability | CD-1 mouse, hepatocytes | 1 µM, 4 h | compound remaining | 0.3%
Cc1ncc2n1-c1ccc(Cl)cc1C(c1ccccc1F)=NC2 |  | metabolic stability | male CD-1 mouse, liver microsomes | 1 µM, 30 min | compound remaining | < 7%
C=C(C)[C@]1(O)C[C@@H](C)[C@@]2(O)[C@@H]([C@H]3O[C@@]4([C@H](O)[C@]3(O)COC(=O)c3ccccc3)[C@@H](OC(=O)/C=C/C=C/C=C/CCC)[C@@H](C)C[C@@H]24)[C@H]1O | MT4 | cell growth or viability, ATP luminescence |  | 96 h | IC50 | > 0.034 µM
O=C(O)C(F)(F)C(F)(F)C(F)(F)C(F)(F)C(F)(F)C(F)(F)C(F)(F)F | CYP3A7 | enzyme activity, inhibitor |  | 10 µM, pH 7.4 | inhibition | 16.3%
COC(=O)N[C@H](C(=O)NN(CC[C@@]1(Cc2ccccc2)C(=O)N([C@H]2c3ccccc3C[C@H]2O[Si](C)(C)C(C)(C)C)C[C@@H]1O[Si](C)(C)C(C)(C)C)Cc1ccc(Br)cc1)C(C)(C)C | MT4 | cell growth or viability, XTT |  | 5 days | CC50 | > 50 µM
CCCCCC/C=C/CC(=O)O[C@@]12[C@H](OC(=O)c3ccccc3)[C@@H](C)[C@@]3(O)[C@@H](C=C(CO)C[C@]4(O)C(=O)C(C)=C[C@@H]34)[C@@H]1C2(C)C | MT4 | cell growth or viability, ATP luminescence |  |  | CC50 | > 7 µM
N=c1c2c(-c3ccccc3)c(-c3ccccc3)n(Cc3ccccc3)c2ncn1[C@H]1CC[C@H](O)CC1 |  | metabolic stability | Sprague-Dawley rat, hepatocytes | 1 µM, 4 h | compound remaining | 44%
C=C(C)[C@@]12O[C@@]3(/C=C/C=C/CCCCC)O[C@@H]1[C@@H]1[C@@H]4O[C@]4(CO)[C@@H](O)[C@]4(O)C(=O)C(C)=C[C@H]4[C@@]1(O3)[C@H](C)[C@H]2OC(=O)c1ccccc1 | MT4 | cell growth or viability, ATP luminescence |  | 96 h | IC50 | > 0.034 µM
COC(=O)N[C@H](C(=O)NN(CC[C@]1(Cc2ccccc2)C(=O)N([C@H]2c3ccccc3C[C@H]2O)C[C@@H]1O)Cc1ccc(Br)cc1)C(C)(C)C | MT4 | cell growth or viability, XTT |  | 5 days | CC50 | > 50 µM
C=C(C)[C@@]12O[C@@]3(/C=C/C=C/CCCCC)O[C@@H]1[C@@H]1[C@@H]4O[C@]4(CO)[C@@H](O)[C@]4(O)C(=O)C(C)=C[C@H]4[C@@]1(O3)[C@H](C)[C@H]2OC(=O)/C=C/c1ccccc1 | MT4 | cell growth or viability, ATP luminescence |  | 96 h | IC50 | > 0.034 µM
CC[C@H](C)[C@H]1C(=O)N2CCC[C@H]2C(=O)O[C@H](C(C)(C)C)C[C@@H](C)C[C@H](O)CC2=N[C@@H](CCC(=O)N[C@@H](Cc3ccc(OC)cc3)C(=O)N(C)[C@@H](C)C(=O)N1C)CS2 |  | metabolic stability | female CD-1 mouse, liver microsomes | 1 µM, 0 h, pH 7.4 | compound remaining | 100%
